# Paper PMC4269301 (International journal of peptide research and therapeutics, 2014)
# Square brackets hold non-standard residues; d marks the D form. Ends that are not written are not given here. Peptide text beside a SMILES is read from it. Nle = CCCC[C@H](N)C(=O)O
# T1: GRK7 (Homo sapiens, UniProt Q8WTQ7)
# T1 sequence (Q8WTQ7 1-553): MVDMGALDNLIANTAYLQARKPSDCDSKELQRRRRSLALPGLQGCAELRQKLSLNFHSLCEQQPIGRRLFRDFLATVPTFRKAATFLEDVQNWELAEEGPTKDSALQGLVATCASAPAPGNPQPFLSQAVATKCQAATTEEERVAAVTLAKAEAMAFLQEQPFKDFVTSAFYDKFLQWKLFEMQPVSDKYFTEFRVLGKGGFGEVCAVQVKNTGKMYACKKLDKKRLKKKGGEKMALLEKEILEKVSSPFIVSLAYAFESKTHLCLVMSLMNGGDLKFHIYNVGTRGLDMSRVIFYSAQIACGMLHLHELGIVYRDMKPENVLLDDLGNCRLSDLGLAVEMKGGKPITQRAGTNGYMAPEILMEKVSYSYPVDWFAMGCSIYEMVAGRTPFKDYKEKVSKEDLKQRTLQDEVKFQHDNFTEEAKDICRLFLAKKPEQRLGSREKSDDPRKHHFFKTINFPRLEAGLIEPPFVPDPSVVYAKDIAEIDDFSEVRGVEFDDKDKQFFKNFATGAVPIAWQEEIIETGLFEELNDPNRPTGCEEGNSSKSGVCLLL
# T2: GRK2 (Homo sapiens, UniProt P25098, S670A)
# T2 sequence (P25098 1-689 S670A): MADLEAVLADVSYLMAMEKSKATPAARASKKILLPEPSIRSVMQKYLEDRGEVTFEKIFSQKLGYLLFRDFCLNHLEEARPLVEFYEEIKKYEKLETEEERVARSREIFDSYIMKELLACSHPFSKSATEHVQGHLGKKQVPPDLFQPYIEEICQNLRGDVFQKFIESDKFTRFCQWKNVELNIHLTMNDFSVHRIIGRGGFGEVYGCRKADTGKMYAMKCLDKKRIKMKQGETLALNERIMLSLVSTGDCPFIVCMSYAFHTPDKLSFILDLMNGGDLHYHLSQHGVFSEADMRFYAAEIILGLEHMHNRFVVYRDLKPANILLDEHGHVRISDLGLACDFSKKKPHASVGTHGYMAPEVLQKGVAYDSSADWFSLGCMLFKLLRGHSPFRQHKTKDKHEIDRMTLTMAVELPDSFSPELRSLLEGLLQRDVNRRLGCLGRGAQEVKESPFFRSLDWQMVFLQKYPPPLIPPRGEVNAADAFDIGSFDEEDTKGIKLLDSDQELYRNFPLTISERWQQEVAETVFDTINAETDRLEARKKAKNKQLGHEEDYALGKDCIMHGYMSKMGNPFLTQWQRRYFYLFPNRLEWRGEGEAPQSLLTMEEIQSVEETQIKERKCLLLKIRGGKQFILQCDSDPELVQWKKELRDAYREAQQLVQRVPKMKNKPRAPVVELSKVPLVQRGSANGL
# Columns and labels:
# GRK5 [1] = target: T3, GRK5 (Homo sapiens, UniProt P34947); experiment: GRK5 phosphorylation of light-activated rhodopsin; type: biochemical; conditions: for inhibition at 100 µM: read-out: % Inhibition (100 μM) of GRK5 phosphorylation of rhodopsin; for % Inhibition (100 μM) of GRK5 phosphorylation of rhodopsin: 100 μM peptide, 0.5 μM light-activated rhodopsin, 100 μM ATP, 5 min; for Inhibition of GRK5 phosphorylation of rhodopsin: peptides 10, 30 and 100 μM, four or more experiments in duplicate
# T3 sequence (P34947 whole entry): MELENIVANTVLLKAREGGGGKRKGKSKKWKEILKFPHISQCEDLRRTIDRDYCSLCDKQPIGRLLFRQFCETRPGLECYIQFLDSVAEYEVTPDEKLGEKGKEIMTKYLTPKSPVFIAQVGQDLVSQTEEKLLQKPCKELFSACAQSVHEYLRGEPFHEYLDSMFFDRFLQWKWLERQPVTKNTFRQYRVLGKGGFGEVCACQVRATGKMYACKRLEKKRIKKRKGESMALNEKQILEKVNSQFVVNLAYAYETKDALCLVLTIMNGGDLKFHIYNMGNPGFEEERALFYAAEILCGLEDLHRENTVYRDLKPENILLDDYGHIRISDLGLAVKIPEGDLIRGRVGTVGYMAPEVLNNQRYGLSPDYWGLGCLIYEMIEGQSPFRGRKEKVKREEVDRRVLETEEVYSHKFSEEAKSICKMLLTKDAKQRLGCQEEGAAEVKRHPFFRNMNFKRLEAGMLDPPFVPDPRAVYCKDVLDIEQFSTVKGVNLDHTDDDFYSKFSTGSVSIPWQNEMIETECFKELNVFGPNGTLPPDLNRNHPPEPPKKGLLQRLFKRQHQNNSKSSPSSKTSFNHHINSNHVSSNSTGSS
# GRK6 = GRK6 phosphorylation of light-activated rhodopsin; type: biochemical, human; conditions: peptides 10, 30 and 100 μM; four or more experiments in duplicate
# How it was run: (§1)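 Light-activated (475 nm, 30 s) rhodopsin, 0.5 μM, from urea-stripped bovine ROS. Kinase was purified GRK2 (His₆, S670A, Sf9/baculovirus, Ni-IMAC) or N-terminal His₆ full-length human GRK6, at 10–100 nM. Buffer: 20 mM Tris pH 7.5, 10 mM MgCl₂, 1 mM EDTA, 100 μM [γ³²P]ATP; peptides in DMSO (2–4 %). Ran 5 min, then SDS-PAGE and autoradiography. ≥4 experiments in duplicate, % of control.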
# GRK7 = target: T1, GRK7; experiment: GRK7 phosphorylation of light-activated rhodopsin; type: biochemical; conditions: for Inhibition of GRK7 phosphorylation of rhodopsin: peptides 10, 30 and 100 μM, four or more experiments in duplicate
# How it was run: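 Substrate is urea-stripped bovine rod outer segment rhodopsin (0.5 μM in reaction buffer; 0.5–4 μM per legend), light-activated at 475 nm for 30 s. Peptides are dissolved in DMSO (2–4% final) and quantified by A280. Results are normalised to the no-peptide control as mean ± SEM.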
# GRK5 [2] = target: T3, GRK5; experiment: GRK5 phosphorylation of tubulin; type: biochemical; conditions: for % inhibition of GRK5 phosphorylation of tubulin: 100 μM peptide, 100 nM GRK5, 60 min; for % inhibition of GRK5 phosphorylation of tubulin / Effect on GRK5 phosphorylation of tubulin, basal activity: 0.5 μM tubulin, 30 °C; for Effect on GRK5 phosphorylation of tubulin, basal activity: 60 min
# How it was run: (§2)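 Bovine brain tubulin 500 nM with 100 nM GRK2 (His₆, S670A, Sf9-expressed) or human His₆-GRK5; 20 mM Tris pH 7.5, 1 mM EDTA, 10 mM MgCl₂, 5 μM DTT, 100 μM [γ³²P]ATP; 60 min, 30 °C. 12 % SDS-PAGE; ³²P-tubulin counted from excised bands or by autoradiogram densitometry. Mean ± SEM, ≥4 experiments in duplicate, % of control; one-way ANOVA.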
# GRK2 [3] = target: T2, GRK2; experiment: GRK2 phosphorylation of light-activated rhodopsin; type: biochemical; conditions: peptides 10, 30 and 100 μM; four or more experiments in duplicate
# How it was run: as §1
# GRK2 [4] = target: T2, GRK2; experiment: GRK2 phosphorylation of tubulin; type: biochemical; conditions: for % inhibition of GRK2 phosphorylation of tubulin: 100 μM peptide, 100 nM GRK2, 60 min; for % inhibition of GRK2 phosphorylation of tubulin / Effect on GRK2 phosphorylation of tubulin, basal activity: 0.5 μM tubulin, 30 °C; for Effect on GRK2 phosphorylation of tubulin, basal activity: 60 min
# How it was run: as §2
# [5] = target: Human His6-tagged GRK5 (human) (UniProt P34947)
# Human His6-tagged GRK5 (human), sequence (P34947 whole entry): as above
# [6] = target: Human His6-tagged GRK5 (human) (UniProt P34947); remark: listed apart in the source
# [7] = target: light-activated rhodopsin in urea-stripped bovine rod outer segments (bovine) (UniProt P02699)
# light-activated rhodopsin in urea-stripped bovine rod outer segments (bovine), sequence (P02699 whole entry): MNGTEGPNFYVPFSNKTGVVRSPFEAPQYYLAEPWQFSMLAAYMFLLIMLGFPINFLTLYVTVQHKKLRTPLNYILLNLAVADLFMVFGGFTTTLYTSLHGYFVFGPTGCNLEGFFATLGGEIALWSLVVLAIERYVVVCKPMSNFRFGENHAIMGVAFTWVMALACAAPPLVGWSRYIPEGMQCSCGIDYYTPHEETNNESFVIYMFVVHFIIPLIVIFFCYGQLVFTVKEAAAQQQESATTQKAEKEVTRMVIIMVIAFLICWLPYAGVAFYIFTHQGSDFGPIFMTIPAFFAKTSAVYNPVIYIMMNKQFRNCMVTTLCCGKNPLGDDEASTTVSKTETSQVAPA
molecule,measurement,setting,value
CCCC[C@H](NC(=O)[C@H](CO)NC(C)=O)C(=O)N[C@@H](Cc1ccccc1)C(=O)N[C@@H](Cc1ccccc1)C(=O)N[C@@H](CC(=O)O)C(=O)N[C@@H](CCCNC(=N)N)C(=O)N[C@@H](Cc1ccccc1)C(=O)N[C@@H](CC(C)C)C(=O)N[C@@H](C)C(=O)N[C@@H](Cc1c[nH]c2ccccc12)C(=O)N[C@@H](CCCCN)C(=O)N[C@@H](Cc1c[nH]c2ccccc12)C(=O)N[C@@H](CC(C)C)C(=O)N[C@@H](CCC(=O)O)C(=O)N[C@@H](CCCNC(=N)N)C(N)=O [Peptide Q172A] (Ac-S[Nle]FFDRFLAWKWLER-NH2),IC50,GRK5 [1],15.1 ± 7.3 µM
same,inhibition at 100 µM,GRK5 [1],95%
Ac-S[Nle]AFDRFLQWKWLER-NH2 [Peptide F166A],% Inhibition (100 μM) of GRK5 phosphorylation of rhodopsin,GRK5 [1],42%
Ac-PIGRLLFRQFC-NH2 [α3],Inhibition of GRK6 phosphorylation of rhodopsin,GRK6,little activity
same,Inhibition of GRK7 phosphorylation of rhodopsin,GRK7,inhibited
same,Inhibition of GRK5 phosphorylation of rhodopsin,GRK5 [1],inhibited
same,IC50,GRK5 [2],~30 µM
same,% inhibition of GRK5 phosphorylation of tubulin,GRK5 [2],60–80%
same,Inhibition of GRK2 phosphorylation of rhodopsin,GRK2 [3],inhibited
same,IC50,GRK2 [4],~30 µM
same,% inhibition of GRK2 phosphorylation of tubulin,GRK2 [4],60–80%
CCCC[C@H](NC(=O)[C@H](CO)NC(C)=O)C(=O)N[C@@H](Cc1ccccc1)C(=O)N[C@@H](Cc1ccccc1)C(=O)N[C@@H](CC(=O)O)C(=O)N[C@@H](CCCNC(=N)N)C(=O)N[C@@H](Cc1ccccc1)C(=O)N[C@@H](CC(C)C)C(=O)N[C@@H](CCC(N)=O)C(=O)N[C@@H](Cc1c[nH]c2ccccc12)C(=O)N[C@@H](CCCCN)C(=O)N[C@@H](Cc1c[nH]c2ccccc12)C(N)=O [Peptide T3] (Ac-S[Nle]FFDRFLQWKW-NH2),IC50,GRK5 [1],6.1 ± 4.4 µM
same,inhibition at 100 µM,GRK5 [1],97%
Ac-FFDAFLQWK-NH2 [Peptide T5],% Inhibition (100 μM) of GRK5 phosphorylation of rhodopsin,GRK5 [1],22%
α9 (164–178) peptide of GRK5,GRK5 phosphorylation of light-activated rhodopsin: IC50 of inhibition,[5],15.9 µM
CCCC[C@H](NC(=O)[C@H](CO)NC(C)=O)C(=O)N[C@@H](Cc1ccccc1)C(=O)N[C@@H](Cc1ccccc1)C(=O)N[C@@H](CC(=O)O)C(=O)N[C@@H](CCCNC(=N)N)C(=O)N[C@@H](Cc1ccccc1)C(=O)N[C@@H](CC(C)C)C(=O)N[C@@H](CCC(N)=O)C(=O)N[C@@H](Cc1c[nH]c2ccccc12)C(=O)N[C@@H](CCCCN)C(=O)N[C@@H](Cc1c[nH]c2ccccc12)C(=O)N[C@@H](CC(C)C)C(N)=O [Peptide T2] (Ac-S[Nle]FFDRFLQWKWL-NH2),IC50,GRK5 [1],5.2 ± 2 µM
same,inhibition at 100 µM,GRK5 [1],98%
Ac-S[Nle]FFDRFLQWK-NH2 [Peptide T4],% Inhibition (100 μM) of GRK5 phosphorylation of rhodopsin,GRK5 [1],72%
Ac-FFDRFLQWKWLER-NH2 [Peptide T1],IC50,GRK5 [1],23.9 ± 16 µM
same,inhibition at 100 µM,GRK5 [1],95%
CCCC[C@H](NC(=O)[C@H](CCC(=O)O)NC(=O)[C@H](CC(N)=O)NC(=O)[C@H](CCC(N)=O)NC(=O)[C@H](Cc1c[nH]c2ccccc12)NC(=O)[C@@H]1CCCN1C(=O)[C@@H](NC(=O)[C@H](CO)NC(=O)[C@@H](NC(C)=O)C(C)C)[C@@H](C)CC)C(=O)N[C@H](C(=O)N[C@@H](CCC(=O)O)C(N)=O)[C@@H](C)CC [α10] (Ac-VSIPWQNE[Nle]IE-NH2),Inhibition of GRK6 phosphorylation of rhodopsin,GRK6,inhibited
same,Inhibition of GRK7 phosphorylation of rhodopsin,GRK7,inhibited
same,Inhibition of GRK5 phosphorylation of rhodopsin,GRK5 [1],inhibited
same,% inhibition of GRK5 phosphorylation of tubulin,GRK5 [2],~ 45%
same,Inhibition of GRK2 phosphorylation of rhodopsin,GRK2 [3],less inhibition
same,"Effect on GRK2 phosphorylation of tubulin, basal activity",GRK2 [4],not significant
"Ac-ILENLKDCGLF-NH2 [TCT, reference compound]",Inhibition of GRK6 phosphorylation of rhodopsin,GRK6,showed inhibition
same,Inhibition of GRK7 phosphorylation of rhodopsin,GRK7,showed inhibition
same,IC50,GRK5 [1],~10 µM
same,Inhibition of GRK5 phosphorylation of rhodopsin,GRK5 [1],showed inhibition
same,"Effect on GRK5 phosphorylation of tubulin, basal activity",GRK5 [2],no significant effect
same,Inhibition of GRK2 phosphorylation of rhodopsin,GRK2 [3],relatively inactive
same,"Effect on GRK2 phosphorylation of tubulin, basal activity",GRK2 [4],no significant effect
CCCC[C@H](NC(=O)[C@H](CO)NC(C)=O)C(=O)N[C@@H](Cc1ccccc1)C(=O)N[C@@H](Cc1ccccc1)C(=O)N[C@@H](CC(=O)O)C(=O)N[C@@H](C)C(=O)N[C@@H](Cc1ccccc1)C(=O)N[C@@H](CC(C)C)C(=O)N[C@@H](CCC(N)=O)C(=O)N[C@@H](Cc1c[nH]c2ccccc12)C(=O)N[C@@H](CCCCN)C(=O)N[C@@H](Cc1c[nH]c2ccccc12)C(=O)N[C@@H](CC(C)C)C(=O)N[C@@H](CCC(=O)O)C(=O)N[C@@H](CCCNC(=N)N)C(N)=O [Peptide R169A] (Ac-S[Nle]FFDAFLQWKWLER-NH2),Inhibition of GRK6 phosphorylation of rhodopsin,GRK6,inhibited
same,Inhibition of GRK7 phosphorylation of rhodopsin,GRK7,inhibited
same,IC50,GRK5 [1],7.2 ± 4.8 µM
same,Inhibition of GRK5 phosphorylation of rhodopsin,GRK5 [1],inhibited
same,inhibition at 100 µM,GRK5 [1],98%
same,IC50,GRK5 [2],~30 µM
same,% inhibition of GRK5 phosphorylation of tubulin,GRK5 [2],60–80%
same,Inhibition of GRK2 phosphorylation of rhodopsin,GRK2 [3],less inhibition
same,IC50,GRK2 [4],~30 µM
same,% inhibition of GRK2 phosphorylation of tubulin,GRK2 [4],60–80%
Ac-S[Nle]FFDRFLQWKWAER-NH2 [Peptide L176A],% Inhibition (100 μM) of GRK5 phosphorylation of rhodopsin,GRK5 [1],74%
Ac-S[Nle]FFDRFLQAKWLER-NH2 [Peptide W173A],% Inhibition (100 μM) of GRK5 phosphorylation of rhodopsin,GRK5 [1],~26%
MELENIVANTVLLKAR-NH2 [N-Ter],Inhibition of GRK6 phosphorylation of rhodopsin,GRK6,less potent inhibitor
same,IC50,GRK7,5 to 10 µM
same,Inhibition of GRK7 phosphorylation of rhodopsin,GRK7,reasonably potent inhibitor
same,IC50,GRK5 [1],5 to 10 µM
same,Inhibition of GRK5 phosphorylation of rhodopsin,GRK5 [1],reasonably potent inhibitor
same,"Effect on GRK5 phosphorylation of tubulin, basal activity",GRK5 [2],no significant effect
same,Inhibition of GRK2 phosphorylation of rhodopsin,GRK2 [3],less potent inhibitor
same,"Effect on GRK2 phosphorylation of tubulin, basal activity",GRK2 [4],no significant effect
Ac-PIGRLLFRQFC-NH2 [α3 (61–71) peptide of GRK5],GRK5 phosphorylation of tubulin: IC50 of inhibition,[6],30 µM
Ac-ILENLKDCGLF-NH2 [Gα transducin C-tail peptide TCT (340–350) K341L],GRK5 phosphorylation of light-activated rhodopsin: IC50 of inhibition,[7],10 µM
